Assay results as given in ChEMBL document CHEMBL4376878, “Potent Thiophene Antagonists of Human Complement C3a Receptor with Anti-Inflammatory Activity” (J Med Chem, 2020).
The source made the active and inactive calls. No cut-off for these calls is given here.

Legend:
[1] = tested on: Rattus norvegicus; assay: Antiinflammatory activity in Wistar rat model of BR103-induced paw edema assessed as reduction in hind paw swelling at 10 mg/kg, po administered via gavage pretreated for 2 hrs followed by BR103 challenge and measured after 30 mins by digital caliper method relative to control; assay type: functional; set-up: scale not given: the % may be the effect or the level left
Outline: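 Male Wistar rats were given antagonist at 10 mg/kg by oral gavage in olive oil 2 h before intraplantar BR103 (350 μg in 100 μL of 5% DMSO). Sham paws received vehicle; sham and control rats received olive oil only. Paw thickness and width were measured with digital calipers at 0, 0.5, 1 and 2 h after agonist; n = 3 per group.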

[2] = Elimination half-life in Wistar rat at 0.5 mg/kg, iv by LC-MS/MS analysis; assay type: ADME, organism-based; conditions: in vivo, read-out: beta t1/2
Outline: (§1)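 Male Wistar rats with jugular vein catheter, fasted overnight; dosed p.o. by gavage in olive oil or i.v. via catheter in 50% DMSO. Blood drawn from conscious unrestrained rats 5 min before dosing, then 5, 15, 30 min and 1–8 h after. Volume replaced with heparinized saline. Rats fed after 4 h sample. n = 3 per route.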

[3] = AUC (0 to 8 hrs) in Wistar rat at 10 mg/kg, po by LC-MS/MS analysis; assay type: ADME, organism-based; set-up: dose 10 mg/kg, time < 8 hr, route oral; conditions: in vivo; outline: as §1
[4] = Stability of the compound in rat liver microsomes at 1 uM preincubated for 5 mins followed by NADPH addition and measured after 1 hr by LC-MS/MS analysis; assay type: ADME, Microsome
Outline: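 Compound at 1 μM in 100 mM phosphate buffer, pH 7.4 (0.1% DMSO), was incubated with rat liver microsomes […] at 37 °C before further NADPH was added. Aliquots taken at 0, 5, 15, 30 and 60 min were quenched in MeCN/H₂O (9:1), centrifuged and analysed by LC-MS/MS. Microsomal activity was confirmed in parallel with SLIGRL-NH₂; n = 3.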

[5] = Cmax in Wistar rat at 10 mg/kg, po by LC-MS/MS analysis; assay type: ADME, organism-based; set-up: dose 10 mg/kg, route oral; conditions: in vivo; outline: as §1
[6] = Stability of the compound in rat plasma at 1 mM measured after 4 hrs by LC-MS analysis; assay type: ADME, cell-free
Outline: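 Compound added to rat plasma from 1 mM DMSO stock (stock concentration) and incubated at 37 °C. Samples taken at 0, 5, 15, 30, 60, 120 and 240 min, quenched in MeCN/H₂O 9:1, centrifuged and analyzed by LC-MS. Plasma activity checked with SLIGRL-NH₂.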

[7] = Volume of distribution in Wistar rat at 0.5 mg/kg, iv by LC-MS/MS analysis; assay type: ADME, organism-based; conditions: in vivo; outline: as §1
[8] = Tmax in Wistar rat at 10 mg/kg, po by LC-MS/MS analysis; assay type: ADME, organism-based; conditions: in vivo; outline: as §1
[9] = AUC (0 to 8 hrs) in Wistar rat at 0.5 mg/kg, iv by LC-MS/MS analysis; assay type: ADME, organism-based; set-up: time < 8 hr, dose 0.5 mg/kg, route intravenous; conditions: in vivo; outline: as §1
[10] = Clearance in Wistar rat at 0.5 mg/kg, iv by LC-MS/MS analysis; assay type: ADME, organism-based; conditions: in vivo; outline: as §1
[11] = target: T1, C3a anaphylatoxin chemotactic receptor (Homo sapiens, UniProt Q16581); assay: Antagonist activity at C3a receptor in human MDM cells assessed as inhibition of C3a-induced intracellular calcium release preincubated for 30 mins followed by C3a addition and measured at 1 sec interval for => 200 secs by Fluo-3 AM dye-based FLIPR assay; assay type: functional, cell-based
T1 sequence (Q16581 whole entry): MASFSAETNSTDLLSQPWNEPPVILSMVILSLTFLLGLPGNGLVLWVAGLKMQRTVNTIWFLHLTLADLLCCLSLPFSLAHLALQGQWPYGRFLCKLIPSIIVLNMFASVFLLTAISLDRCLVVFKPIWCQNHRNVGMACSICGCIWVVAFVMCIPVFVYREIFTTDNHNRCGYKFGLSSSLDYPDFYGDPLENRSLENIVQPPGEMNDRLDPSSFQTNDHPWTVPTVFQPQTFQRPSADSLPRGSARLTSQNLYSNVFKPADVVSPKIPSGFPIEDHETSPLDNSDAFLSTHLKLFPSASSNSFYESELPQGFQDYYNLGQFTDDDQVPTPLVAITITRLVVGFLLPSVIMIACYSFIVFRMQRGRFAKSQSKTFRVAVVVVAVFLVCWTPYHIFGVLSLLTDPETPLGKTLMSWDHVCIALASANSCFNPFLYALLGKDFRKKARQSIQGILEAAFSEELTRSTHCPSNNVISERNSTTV
Outline: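 Macrophages were derived from CD14⁺ monocytes (M-CSF, 7 days) and dye-loaded with 4 μM Fluo-3 AM for 1 h at 37 °C in HBSS/probenecid/HEPES, pH 7.4. Antagonist was preincubated for 30 min at 37 °C before addition of synthetic full-length human C3a (100 nM). FLIPR fluorescence was read at ex 495/em 520 nm. Percent response was plotted against log concentration; n ≥ 3.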

[12] = target: T1, C3a anaphylatoxin chemotactic receptor; assay: Agonist activity at C3a receptor in human MDM cells assessed as induction of intracellular calcium release measured at 1 sec interval for => 200 secs by Fluo-3 AM dye-based FLIPR assay; assay type: cell-based
Outline: (§2)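 HMDMs were differentiated from CD14⁺ monocytes with M-CSF (100 ng/mL) for 7 days and seeded overnight at 5 × 10⁴ cells/well. Cells were loaded with 4 μM Fluo-3 AM for 1 h at 37 °C, then placed in HBSS with 2.5 mM probenecid and 20 mM HEPES, pH 7.4. Agonist was added on FLIPR and read at ex 495/em 520 nm. EC50 is relative to the maximum from 1 μM C3a; n ≥ 3.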

[13] = target: T2, C3a anaphylatoxin chemotactic receptor (Homo sapiens) (UniProt Q16581); assay: Potency index, ratio of SB290157 IC50 to test compound IC50 for antagonist activity at C3a receptor in human MDM cells; assay type: cell-based
T2 sequence (whole entry): T1 sequence (Q16581 whole entry)

[14] = target: T2, C3a anaphylatoxin chemotactic receptor (Homo sapiens); assay: Displacement of Eu-DTPA-C3a from Galpha16-coupled C3a receptor (unknown origin) expressed in HEK293 cells measured after 60 mins by time-resolved fluorescence assay; assay type: cell-based
[15] = target: T3, C5a anaphylatoxin chemotactic receptor 1 (Homo sapiens) (UniProt P21730); assay: Antagonist activity at C5a receptor in human MDM cells assessed as inhibition of C5a-induced intracellular calcium release preincubated for 30 mins followed by C5a addition and measured at 1 sec interval for => 200 secs by Fluo-3 AM dye-based FLIPR assay; assay type: functional, cell-based
T3 sequence (whole entry): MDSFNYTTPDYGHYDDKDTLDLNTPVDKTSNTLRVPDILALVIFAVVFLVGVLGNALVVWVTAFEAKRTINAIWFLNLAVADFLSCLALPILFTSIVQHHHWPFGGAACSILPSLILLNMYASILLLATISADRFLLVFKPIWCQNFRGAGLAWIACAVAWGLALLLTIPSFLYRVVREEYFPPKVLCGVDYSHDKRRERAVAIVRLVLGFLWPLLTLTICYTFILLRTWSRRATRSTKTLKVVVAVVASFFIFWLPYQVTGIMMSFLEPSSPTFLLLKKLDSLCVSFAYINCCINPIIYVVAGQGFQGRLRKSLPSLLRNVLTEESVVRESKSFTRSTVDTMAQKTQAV
Outline: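 HMDMs from CD14+ monocytes after 7 days in M-CSF; 5 × 10⁴ cells/well seeded overnight. Cells loaded 1 h at 37 °C with 4 μM Fluo-3 AM, then washed into HBSS with 2.5 mM probenecid and 20 mM HEPES, pH 7.4. Antagonist preincubated 30 min at 37 °C before C5a. Fluorescence (ex 495/em 520 nm) read every 1 s for ≥200 s.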

[16] = tested on: Rattus norvegicus; assay: Antiinflammatory activity in Wistar rat model of BR103-induced paw edema assessed as reduction in hind paw swelling at 30 mg/kg, po administered via gavage pretreated for 4 hrs followed by BR103 challenge and measured after 30 mins by digital caliper method relative to control; assay type: functional; set-up: scale not given: the % may be the effect or the level left
Outline: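 For duration of action, antagonist was given at 30 mg/kg by oral gavage in olive oil at 1, 2, 4, 6, 8 or 12 h before intraplantar BR103 (350 μg/paw) in male Wistar rats. Controls received olive oil 2 h before challenge. Paw thickness and width were measured with calipers at 0 and 0.5 h; n = 3 per group.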

[17] = Stability of the compound in rat liver microsomes assessed as compound degradation at 1 uM preincubated for 5 mins followed by NADPH addition and measured after 1 hr by LC-MS/MS analysis; assay type: ADME, Microsome; conditions: read-out: Drug degradation
Outline: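 Compound at 1 μM in 100 mM phosphate buffer pH 7.4 with 0.1% DMSO was mixed with rat liver microsomes and preincubated 5 min at 37 °C before NADPH was added. Samples taken at 0, 5, 15, 30 and 60 min, quenched in MeCN/H₂O 9:1 and analyzed by LC-MS/MS. Microsome activity checked with SLIGRL-NH₂; n = 3.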

[18] = target: T2, C3a anaphylatoxin chemotactic receptor (Homo sapiens); assay: (§3) Antagonist at C3a receptor in human LAD2 cells assessed as inhibition of C3a-induced beta-hexosaminidase release preincubated for 30 mins followed by C3a addition; assay type: cell-based
Outline: (§4)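 LAD2 mast cells grown with SCF, 1 × 10⁴ cells/well seeded overnight and presensitized overnight with IgE (100 ng/mL). Compounds preincubated 30 min at 37 °C in 0.1 M HEPES pH 7.4, then C3a added and β-hexosaminidase release measured. IC50 is concentration inhibiting 50% of release induced by 100 nM C3a; n ≥ 3.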

[19] = target: T1, C3a anaphylatoxin chemotactic receptor; assay: as §3; assay type: cell-based; outline: as §4
[20] = target: T2, C3a anaphylatoxin chemotactic receptor (Homo sapiens); assay: Potency index, ratio of SB290157 IC50 to test compound IC50 for antagonist activity at C3a receptor in human LAD2 cells assessed as inhibition of C3a-induced beta-hexosaminidase release; assay type: cell-based
[21] = target: T1, C3a anaphylatoxin chemotactic receptor; assay: Partial agonist activity at C3a receptor in human MDM cells assessed as induction of intracellular calcium release at higher concentration measured at 1 sec interval for => 200 secs by Fluo-3 AM dye-based FLIPR assay relative to control; assay type: cell-based; outline: as §2
[22] = tested on: Rattus norvegicus; assay: Antiinflammatory activity in Wistar rat model of BR103-induced paw edema assessed as reduction in hind paw swelling at <30 mg/kg, po administered via gavage pretreated for 2 hrs followed by BR103 challenge and measured after 0.5 to 2 hrs by digital caliper method; assay type: functional, organism-based

## N=C(N)NCCC[C@H](NC(=O)c1ccc(C(c2ccc(Cl)cc2)c2ccc(Cl)cc2)s1)C(=O)O
[1]
  Activity: 45%
[2]
  half-life: 1.02 h
[3]
  AUC(0-t) at 8 h: 814 ng·h/mL
[4]
  Stability: Stable
[5]
  Cmax: 143 ng/mL
[6]
  Stability: Stable
[7]
  Vd: 0.3 L
[8]
  Tmax: 4 h
[9]
  AUC(0-t) at 8 h: 1800 ng·h/mL
[10]
  clearance: 4.6 mL/min/kg
[11]; read-out: IC50
  IC50: 30 nM
[12]; read-out: EC50
  EC50: > 100000 nM
[12]; read-out: pEC50 (converted)
  EC50: > 100000 nM

## N=C(N)NCCC[C@H](NC(=O)c1ccc(C(c2ccccc2)c2ccccc2)s1)C(=O)O
[1]
  Activity: 20%
[13]
  Ratio IC50: 15
[2]
  half-life: 0.533 h
[14]
  inhibition: Dose-dependent effect
[3]
  AUC(0-t) at 8 h: 436 ng·h/mL
[15]
  inhibition: inactive
[5]
  Cmax: 91 ng/mL
[6]
  Stability: Stable
[7]
  Vd: 0.4 L
[8]
  Tmax: 3.5 h
[9]
  AUC(0-t) at 8 h: 811 ng·h/mL
[10]
  clearance: 10.3 mL/min/kg
[16]
  Activity: <=60%
[11]; read-out: IC50
  IC50: 85 nM
[17]
  metabolised at 1 h, 1 µM: 60%
[18]
  inhibition: Dose-dependent effect
[19]
  IC50: 4 nM
[20]
  Ratio IC50: 100
[21]
  Activity: 30 to 80%
[12]; read-out: EC50
  EC50: > 100000 nM
[12]; read-out: pEC50 (converted)
  EC50: > 100000 nM

## N=C(N)NCCC[C@H](NC(=O)COCC(c1ccccc1)c1ccccc1)C(=O)O
[22]
  Activity: inactive
[11]; read-out: IC50
  IC50: 1300 to 3800 nM
[11]; read-out: pIC50 (converted)
  IC50: 3980 nM
[18]
  inhibition: Dose-dependent effect
[19]
  IC50: 540 nM
[12]; read-out: EC50
  EC50: > 100000 nM
[12]; read-out: pEC50 (converted)
  EC50: > 100000 nM
